This note sets out measurements from ChEMBL document CHEMBL4680284, “Doxorubicin and Aclarubicin: Shuffling Anthracycline Glycans for Improved Anticancer Agents” (J Med Chem, 2020).

Series [1] can be described thus: Drug uptake in human K562 cells at 1 uM by flow cytometry relative to doxorubicin. As to conditions: k562, 1 µM. The format is ADME, cell-based. In a few lines: (§1)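 K562 cells in RPMI-1640 with 8% FCS were exposed to 1 μM drug for 2 h. They were then washed, collected and fixed with paraformaldehyde. The intrinsic anthracycline fluorescence was read by flow cytometry with a 561 nm laser and a 610/20 nm detector.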
(In general: In flow cytometry, cells or beads pass a laser one at a time.)

The target of series [2] is DNA topoisomerase 2-alpha (Homo sapiens) (UniProt P11388). As to the kind of experiment: Induction of relocalization of GFP-tagged Topo2a (unknown origin) expressed in human MEL-JUSO cells at 10 uM incubated for 15 mins. The class given is cell-based. In a few lines: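 MelJuSo cells were transiently transfected with a TopoIIα-GFP construct and imaged live by confocal microscopy. Relocalization of TopoIIα was expressed as a fractional distance.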
Sequence of DNA topoisomerase 2-alpha (Homo sapiens) (P11388 whole entry): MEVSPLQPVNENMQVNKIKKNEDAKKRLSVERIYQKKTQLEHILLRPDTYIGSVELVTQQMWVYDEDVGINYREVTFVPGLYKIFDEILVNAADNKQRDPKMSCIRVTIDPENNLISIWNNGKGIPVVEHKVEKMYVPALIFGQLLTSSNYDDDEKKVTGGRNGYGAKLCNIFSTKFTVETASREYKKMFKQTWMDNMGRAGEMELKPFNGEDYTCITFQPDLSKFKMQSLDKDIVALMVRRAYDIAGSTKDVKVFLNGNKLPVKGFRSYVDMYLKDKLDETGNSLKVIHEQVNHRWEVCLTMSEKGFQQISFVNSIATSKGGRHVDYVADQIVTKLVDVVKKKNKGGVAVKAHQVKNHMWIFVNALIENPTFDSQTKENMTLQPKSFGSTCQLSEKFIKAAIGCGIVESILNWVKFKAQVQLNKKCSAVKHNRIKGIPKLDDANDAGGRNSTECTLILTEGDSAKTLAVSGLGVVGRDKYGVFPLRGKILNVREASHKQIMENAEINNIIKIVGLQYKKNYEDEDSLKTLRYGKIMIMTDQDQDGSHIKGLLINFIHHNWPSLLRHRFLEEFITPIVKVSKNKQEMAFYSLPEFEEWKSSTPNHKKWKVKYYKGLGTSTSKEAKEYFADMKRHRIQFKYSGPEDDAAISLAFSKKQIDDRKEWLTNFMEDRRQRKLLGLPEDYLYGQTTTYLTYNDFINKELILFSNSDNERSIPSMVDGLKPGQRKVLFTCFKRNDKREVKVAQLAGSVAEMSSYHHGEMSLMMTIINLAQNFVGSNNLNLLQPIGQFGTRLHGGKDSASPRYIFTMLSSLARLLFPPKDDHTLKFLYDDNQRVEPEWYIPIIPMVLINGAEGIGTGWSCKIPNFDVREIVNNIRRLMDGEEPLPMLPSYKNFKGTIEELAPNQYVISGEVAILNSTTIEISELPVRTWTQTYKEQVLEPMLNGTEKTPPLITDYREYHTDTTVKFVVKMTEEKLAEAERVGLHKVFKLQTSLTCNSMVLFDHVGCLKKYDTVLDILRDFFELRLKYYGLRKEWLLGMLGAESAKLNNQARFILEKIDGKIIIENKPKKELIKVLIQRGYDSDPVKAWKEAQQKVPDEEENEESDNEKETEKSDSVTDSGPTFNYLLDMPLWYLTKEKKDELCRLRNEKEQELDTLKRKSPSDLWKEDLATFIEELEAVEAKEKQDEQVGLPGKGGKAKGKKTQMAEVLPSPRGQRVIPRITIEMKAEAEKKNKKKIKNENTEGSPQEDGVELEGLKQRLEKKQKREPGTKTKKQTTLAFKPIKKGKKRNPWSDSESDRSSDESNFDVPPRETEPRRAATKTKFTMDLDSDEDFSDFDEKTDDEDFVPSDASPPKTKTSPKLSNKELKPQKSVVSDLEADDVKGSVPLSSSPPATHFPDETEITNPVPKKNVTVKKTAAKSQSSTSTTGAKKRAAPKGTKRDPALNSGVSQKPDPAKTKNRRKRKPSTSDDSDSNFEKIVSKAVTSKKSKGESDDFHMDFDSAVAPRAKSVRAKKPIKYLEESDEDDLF

For series [3], the system named is MEL-JUSO. As to the kind of experiment: Induction of histone eviction in human MEL-JUSO cells assessed as release of photoactivated green fluorescent protein-labeled histone H2A at 10 uM incubated for 2 hrs by time-lapse confocal microscopy. The format is functional, cell-based. In a few lines:
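MelJuSo cells stably expressing PAGFP-H2A were kept in IMDM with 8% FCS and G-418. Nuclear regions were photoactivated and 10 μM drug was added. Time-lapse confocal imaging (63× lens, climate chamber) followed the loss of fluorescence from the activated regions. Values are mean ± SD of 10–20 cells from at least three independent experiments.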

The test system of series [4] is DNA. As to the kind of experiment: Induction of DNA damage in human K562 cells assessed as induction of DNA break formation by measuring H2AX phosphorylation at 10 uM incubated for 2 hrs by constant-field gel […] method. The class given is cell-based. An outline of the steps:
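K562 cells were exposed to 10 μM drug for 2 h and washed extensively. DNA double-strand breaks were then resolved by constant-field gel electrophoresis and the images quantified. Results are mean ± SD of three independent experiments.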

The test system of series [5] is DNA. As to the kind of experiment: Induction of DNA damage in human K562 cells assessed as induction of DNA break formation by measuring H2AX phosphorylation at 10 uM incubated for 2 hrs by Western blot analysis. The class given is cell-based. In a few lines: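 K562 cells were given 10 μM drug for 2 h, then washed extensively. They were lysed in SDS sample buffer (2% SDS, 60 mM Tris–HCl pH 6.8) and run on SDS-PAGE. Blots were probed for γH2AX (1:1000), with β-actin (1:10000) as the loading control. The γH2AX signal was quantified relative to actin.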
(In general: Immunoblotting shows a protein as a band on a membrane.)

Series [6] is described as follows: Drug uptake in human K562 cells at 1 uM by flow cytometry relative to aclarubicin. The settings on record: k562, 1 µM. The class given is ADME, cell-based. In a few lines:
as §1

The test system of another series is K562. As to the kind of experiment: Cytotoxicity in human K562 cells assessed as reduction in cell viability incubated for 2 hrs by Cell-titer-blue assay. The class given is functional, cell-based. The settings on record: K562, 2 h. An outline of the steps: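 The drugs were then removed and the cells grown a further 72 h before a CellTiter-Blue viability read. Survival was normalized to the untreated control and background-corrected, with mean ± SD from three experiments. Culture was at 37 °C in 5% CO2. Media with 8% FCS were RPMI-1640 (DU145, HCT116, K562, PC3), IMDM (MelJuSo) and DMEM (U87).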

The subject of a further series is DU-145. As to the kind of experiment: Cytotoxicity in human DU-145 cells assessed as reduction in cell viability incubated for 2 hrs by Cell-titer-blue assay. The class given is functional, cell-based. The settings on record: DU-145, 2 h. In a few lines: (§2)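 The drugs were then removed and the cells grown a further 72 h before a CellTiter-Blue viability read. Survival was normalized to the untreated control and background-corrected, with mean ± SD from three experiments. Culture was at 37 °C in 5% CO2.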

The test system of series [7] is MEL-JUSO. As to the kind of experiment: Cytotoxicity in human MEL-JUSO cells assessed as reduction in cell viability incubated for 2 hrs by Cell-titer-blue assay. The format is functional, cell-based. An outline of the steps:
as §2

The test system of a further series is U-87 MG. As to the kind of experiment: Cytotoxicity in human U87 cells assessed as reduction in cell viability incubated for 2 hrs by Cell-titer-blue assay. The class given is functional, cell-based, U-87MG ATCC. In a few lines: as §2
The subject of the next series is HCT-116. As to the kind of experiment: Cytotoxicity in human HCT-116 cells assessed as reduction in cell viability incubated for 2 hrs by Cell-titer-blue assay. The format is functional, cell-based. The settings on record: HCT-116, 2 h. An outline of the steps: as §2
For the next series, the system named is PC-3. As to the kind of experiment: Cytotoxicity in human PC-3 cells assessed as reduction in cell viability incubated for 2 hrs by Cell-titer-blue assay. The class given is functional, cell-based. As to conditions: PC-3, 2 h. An outline of the steps:
as §2

Calls of active or inactive are those of the source. The calls are words filed in the database; no cut-off is given here.

By IC50 is commonly meant the midpoint of a concentration-inhibition curve.

On to `COc1cccc2c1C(=O)c1c(O)c3c(c(O)c1C2=O)C[C@@](O)(C(=O)CO)C[C@@H]3O[C@H]1C[C@H](N)[C@H](O[C@H]2C[C@H](O)[C@H](O)[C@H](C)O2)[C@H](C)O1`, for which the Drug uptake result in [1] is “Not Active”. Also, the outcome (in series [2]; with MEL-JUSO [3]; with DNA [4]; with DNA [5]) was inactive.

As to `CC[C@@]1(O)C[C@H](O[C@H]2C[C@H](N)[C@H](O[C@H]3C[C@H](O)[C@H](O[C@H]4CCC(=O)[C@H](C)O4)[C@H](C)O3)[C@H](C)O2)c2c(cc3c(c2O)C(=O)c2c(O)cccc2C3=O)[C@H]1C(=O)OC`, the Drug uptake entry in [6] is given as “Active”. Further, the IC50 with K562 was 3040 nM. For the same compound, the result in series [2] (filed as modulator) was Active. The result with MEL-JUSO [3], in the series on DNA [4] and in the series on DNA [5] was inactive.

In the case of `CC[C@@]1(O)C[C@H](O[C@H]2C[C@H](N)[C@H](O)[C@H](C)O2)c2c(cc3c(c2O)C(=O)c2c(O)cccc2C3=O)[C@H]1C(=O)OC`, the Drug uptake result in [6] is “Not Active”. Moreover, the result in [2] (filed as modulator) was Active. The result in the series on MEL-JUSO [3], in the series on DNA [4] and in the series on DNA [5] was inactive.

`COc1cccc2c1C(=O)c1c(O)c3c(c(O)c1C2=O)C[C@@](O)(C(=O)CO)C[C@@H]3O[C@H]1C[C@H](N)[C@H](O[C@H]2C[C@H](O)[C@H](O[C@H]3CCC(=O)[C@H](C)O3)[C@H](C)O2)[C@H](C)O1`: the IC50 in the series on DU-145 came to 1360 nM; in the series with MEL-JUSO [7], 1810 nM; with K562 it was 1400 nM; in the series with U-87 MG, 2210 nM; with HCT-116, 1860 nM; in the series on PC-3, 1540 nM. Moreover, in series [1], the Drug uptake entry is reported as “Not Active”. In addition, the result (in series [2] (filed as modulator); with DNA [4]; in the series with DNA [5]) was Active. Also, the outcome with MEL-JUSO [3] was inactive.

For the compound `COc1cccc2c1C(=O)c1c(O)c3c(c(O)c1C2=O)C[C@@](O)(C(=O)CO)C[C@@H]3O[C@H]1C[C@H](N(C)C)[C@H](O[C@H]2C[C@H](O)[C@H](O[C@H]3CCC(=O)[C@H](C)O3)[C@H](C)O2)[C@H](C)O1`, the IC50 in the series with DU-145 came to 17 nM; in the series with MEL-JUSO [7] it was 7 nM; with K562 it was 26 nM; in the series with U-87 MG, 33 nM; in the series on HCT-116, 8 nM; in the series with PC-3 it was 34 nM. For the same compound, in series [1], the “fold change (FC)” value was 4. In addition, the outcome (in [2] (filed as modulator); in the series with MEL-JUSO [3]) was Active. Moreover, the outcome in the series on DNA [4] and in the series with DNA [5] was inactive.

`CC[C@@]1(O)C[C@H](O[C@H]2C[C@H](N(C)C)[C@H](O[C@H]3C[C@H](O)[C@H](O[C@H]4CCC(=O)[C@H](C)O4)[C@H](C)O3)[C@H](C)O2)c2c(cc3c(c2O)C(=O)c2c(O)cccc2C3=O)[C@H]1C(=O)OC` [ACLARUBICIN]: the IC50 came to 129 nM in the series with DU-145; 48 nM in the series on MEL-JUSO [7]; 76 nM in the series with K562; 137 nM in the series with U-87 MG; 40 nM in the series with HCT-116; 101 nM in the series on PC-3. The outcome (in series [2] (filed as modulator); with MEL-JUSO [3]) was Active. For the same compound, the outcome in the series on DNA [4] and in the series with DNA [5] was inactive.

Regarding `CC[C@@]1(O)C[C@H](O[C@H]2C[C@H](N(C)C)[C@H](O[C@H]3C[C@H](O)[C@H](O)[C@H](C)O3)[C@H](C)O2)c2c(cc3c(c2O)C(=O)c2c(O)cccc2C3=O)[C@H]1C(=O)OC`, the IC50 in the series on DU-145 was 509 nM; in the series with MEL-JUSO [7], 423 nM; in the series on K562, 211 nM; with U-87 MG it was 448 nM; in the series on HCT-116, 261 nM; with PC-3 it was 383 nM. Moreover, the Drug uptake result in series [6] is given as “Active”. For the same compound, the outcome (in series [2] (filed as modulator); with MEL-JUSO [3]) was Active. Also, the outcome in the series on DNA [4] and in the series on DNA [5] was inactive.

`COc1cccc2c1C(=O)c1c(O)c3c(c(O)c1C2=O)C[C@@](O)(C(=O)CO)C[C@@H]3O[C@H]1C[C@H](N)[C@H](O)[C@H](C)O1` [DOXORUBICIN]: the IC50 was 534 nM in the series on DU-145; 237 nM in the series with MEL-JUSO [7]; 361 nM with K562; 381 nM with U-87 MG; 579 nM in the series on HCT-116; 1140 nM in the series with PC-3. In addition, the outcome (in series [2] (filed as modulator); in the series on MEL-JUSO [3]; in the series with DNA [4]; with DNA [5]) was Active.

`COc1cccc2c1C(=O)c1c(O)c3c(c(O)c1C2=O)C[C@@](O)(C(=O)CO)C[C@@H]3O[C@H]1C[C@H](N(C)C)[C@H](O[C@H]2C[C@H](O)[C@H](O)[C@H](C)O2)[C@H](C)O1`: the IC50 with DU-145 stood at 3200 nM; in the series with MEL-JUSO [7] it was 1570 nM; in the series with K562, 2410 nM; in the series on U-87 MG it was 603 nM; in the series on HCT-116, 1370 nM; with PC-3 it was 3200 nM. In addition, the Drug uptake result in [1] is recorded as “Not Active”. Moreover, the result (in series [2] (filed as modulator); in the series on MEL-JUSO [3]) was Active. The result with DNA [4] and with DNA [5] was inactive.
